Test results reported in PubChem BioAssay.
Activity calls are given as the source filed them.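 Rule for the calls, unless noted: active = inhibition of the reporter signal at or above 50%; inactive = inhibition below 50%.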

Columns and labels:
[1] = inhibitors of TNFa-induced NFkB p65 translocation, primary screen, imaging, HUVEC, MLSMR starter and 10KST1 sets (AID 438;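 active = inhibition above 20% together with a positive visual image hit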;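 note: compound added about 3h40 before a 20 min TNFalpha stimulation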;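 for inhibition: signal is the nuclear over cytoplasmic p65 intensity ratio per well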); details: HUVEC TNFa-induced p65 nuclear translocation; cell count: measured here: nuclei count (cytotoxicity indicator), at 2.08 µM; inhibition: at 2 µM, stronger effect = higher value, 0% TNFa-plus-vehicle, 100% no-TNFa wells
[2] = reduction of polyQ htt aggregates in cells – imaging, exon1htt(103Q)mCFP cells, high-content imaging, primary screen (AID 483;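 active = visual image review flags a hit and inhibition of aggregation exceeds 20%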;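 note: compound exposure lasted 3 days before fixation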;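 for nuclei count: percent of the per-plate median nuclei count of sample wells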); details: exon1htt(103Q)mCFP cell line, aggregate imaging, at 2 µM; inhibition of aggregation: stronger effect = higher value; nuclei count: measured here: cell count, toxicity
[3] = endothelial E-selectin expression blockers – imaging, HUVEC, immunofluorescence, MLSMR starter and 10KST1 sets, primary screen (AID 487;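 active = visually confirmed hit in the image check and inhibition above 20%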;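 for inhibition: signal is fraction of cell area covered by stained E-selectin grains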;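 for nuclei count: 100% = median nuclei count of all wells on the same plate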); details: HUVEC TNFalpha-induced E-selectin immunofluorescence imaging, at 2 µM; inhibition: stronger effect = higher value; nuclei count: measured here: cell number, toxicity
[4] = target: Voltage-gated potassium channel subunit beta-2 (Rattus norvegicus) (UniProt P62483); experiment: inhibitors of rat Kvbeta2 reductase activity – biochemical, NADPH fluorescence, primary screen (AID 622;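 active = fluorescence slope higher than the sample average by over 3 SD, cut at about -0.22 in these data, passing the limit was not always enough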;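 note: slope of raw intensity against log time taken from 70 to 1610 s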); details: recombinant KvBeta, 4-cyanobenzaldehyde reduction, at 10 µM, stronger effect = higher value
Voltage-gated potassium channel subunit beta-2 (Rattus norvegicus), sequence (P62483 whole entry, looked up): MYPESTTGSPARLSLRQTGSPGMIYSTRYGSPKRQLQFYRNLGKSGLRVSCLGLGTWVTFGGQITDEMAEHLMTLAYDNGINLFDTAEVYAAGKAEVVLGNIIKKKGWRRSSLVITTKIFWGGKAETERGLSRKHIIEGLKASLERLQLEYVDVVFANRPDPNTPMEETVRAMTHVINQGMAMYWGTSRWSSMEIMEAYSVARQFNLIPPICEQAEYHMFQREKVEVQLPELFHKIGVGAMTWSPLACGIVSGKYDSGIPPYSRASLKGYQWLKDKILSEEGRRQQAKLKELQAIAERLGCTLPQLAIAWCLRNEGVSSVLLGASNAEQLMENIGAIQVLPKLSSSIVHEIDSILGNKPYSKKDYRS

[5] = target: Voltage-gated potassium channel subunit beta-2 (Rattus norvegicus) (UniProt P62483); experiment: enhancers of rat Kvbeta2 NADPH turnover – biochemical, NADPH fluorescence, primary screen (AID 623;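 active = NADPH fluorescence slope more negative than the mean of all samples by about 3 SD, 99.7% confidence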;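 note: fluorescence intensity change per second fitted from 20 to 320 s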); details: Recombinant KvBeta, NADPH fluorescence decrease slope, 10 min; at 10 µM; stronger effect = lower value
[6] = target: Muscarinic acetylcholine receptor M4 (Homo sapiens) (UniProt P08173); experiment: M4-linked GIRK flux change, two-sided – cell-based, HEK293 M4/GIRK, thallium flux, BTC-AM, M4 allosteric agonist project, primary screen (AID 625;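 active = fluorescence slope after compound addition differing from the mean of all tested samples at 99.7% confidence, mostly higher but some lower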;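 note: thallium influx through GIRK channels coupled to M4 in HEK293 cells with BTC-AM dye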); details: at 10 µM, actives lie on both sides
Muscarinic acetylcholine receptor M4 (Homo sapiens), sequence (P08173 whole entry, looked up): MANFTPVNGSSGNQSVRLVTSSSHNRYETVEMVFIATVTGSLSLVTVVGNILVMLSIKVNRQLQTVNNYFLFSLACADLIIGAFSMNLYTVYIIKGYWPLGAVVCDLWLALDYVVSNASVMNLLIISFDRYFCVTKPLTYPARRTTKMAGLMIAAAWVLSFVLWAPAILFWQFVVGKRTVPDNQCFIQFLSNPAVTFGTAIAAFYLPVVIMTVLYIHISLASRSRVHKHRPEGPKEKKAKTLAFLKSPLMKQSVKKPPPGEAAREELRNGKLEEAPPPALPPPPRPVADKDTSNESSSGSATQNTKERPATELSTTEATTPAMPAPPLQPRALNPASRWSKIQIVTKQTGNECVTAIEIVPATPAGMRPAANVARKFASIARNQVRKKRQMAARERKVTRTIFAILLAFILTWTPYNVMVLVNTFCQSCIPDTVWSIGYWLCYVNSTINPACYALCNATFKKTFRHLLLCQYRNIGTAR
Summary of the method: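 assay system = HEK293 cells with M4 receptor and GIRK channels | medium = pH 7.3 thallium assay buffer | doses = 10 µM final, single point | timing = cells overnight at 37 °C, BTC-AM loading 1 h, reads 2 min total | signal = BTC-AM fluorescence, 1 Hz kinetic reads | read-out = post-addition slope, 15–24 s, of baseline-normalized fluorescence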

[7] = blockers of RIG-like receptor reporter activation – cell-based, Sendai virus stimulus, luciferase, 10K MLSCN set, TLR/RLR signaling modifier project, primary screen (AID 602276;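 active = inhibition at or above 50% at 10 µM; inactive = inhibition below 50%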;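 note: firefly luciferase from ISG56 promoter only with Renilla not read in this screen; 0% = Sendai virus plus DMSO and 100% = medium plus DMSO without virus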); details: HEK293 RL24 IRF3 luciferase reporter, at 10 µM, stronger effect = higher value
[8] = TLR3 IRF3 reporter activation blockers – cell-based, poly I:C stimulus, luciferase, 10K MLSCN set, primary screen (AID 602277); details: HEK293-TLR3 RL24 IRF3 luciferase reporter, at 10 µM, stronger effect = higher value

SMILES	cell count [1]	inhibition [1]	inhibition of aggregation [2]	nuclei count [2] [%]	inhibition [3]	nuclei count [3] [%]	fluorescence slope [4]	NADPH fluorescence slope [5]	fluorescence slope [6]	inhibition [7]	inhibition [8]
CCCCCCNS(=O)(=O)c1ccc(Cl)s1	579	9.2% (inactive)	-1.2% (inactive)	102	-52.4% (inactive)	89.1	-0.492 (inactive)	0.000132 (inactive)	0.00433 (inactive)	19.6% (inactive)	22.4% (inactive)
Cc1noc(C)c1C(=O)Nc1sc(C)c(C)c1C#N	264	3.7% (inactive)	7.6% (inactive)	87.5	-40.3% (inactive)	103	-0.436 (inactive)	-2.4e-06 (inactive)	0.00444 (inactive)	-9.52% (inactive)	-43.8% (inactive)
CCOC(=O)C1CCN(Cc2ccc(C(=O)OC)cc2)CC1	462	-4.3% (inactive)	-0.6% (inactive)	97	4.3% (inactive)	85.6	-0.595 (inactive)	-4.2e-05 (inactive)	0.0043 (inactive)	0.779% (inactive)	12.5% (inactive)
CCOCC(=O)Nc1nc2ccc(OC)cc2s1	411	2.9% (inactive)	-11.8% (inactive)	102	-85.2% (inactive)	127	-0.522 (inactive)	-0.000124 (inactive)	0.00427 (inactive)	-34.1% (inactive)	-111% (inactive)
CCOc1ccc(CN2CCN(c3cc(C)nc4c5c(C)cc(C)nc5nn34)CC2)cc1	361	-7.1% (inactive)	5% (inactive)	108	1.9% (inactive)	114	-0.385 (inactive)	1.9e-05 (inactive)	0.00419 (inactive)	11.7% (inactive)	22.8% (inactive)
Nc1nnc(Cc2ccc(Cl)cc2)s1	331	7.5% (inactive)	-4.2% (inactive)	92.7	-130% (inactive)	115	-0.483 (inactive)	-7.5e-05 (inactive)	0.00532 (inactive)	11.6% (inactive)	13% (inactive)
COc1cc2c(OC)cccc2cc1C(=O)O	383	-1.9% (inactive)	-13.5% (inactive)	102	-12.2% (inactive)	92.7	-0.429 (inactive)	-5.9e-06 (inactive)	0.0045 (inactive)	18.2% (inactive)	8.81% (inactive)
O=C(CCn1nc(-c2ccccc2)ccc1=O)N1CCCC1	349	2.1% (inactive)	-17% (inactive)	95.9	-8.9% (inactive)	106	-0.577 (inactive)	-2e-05 (inactive)	0.00645 (inactive)	6.69% (inactive)	2.22% (inactive)
Nc1c(C2=NCCO2)nnn1Cc1ccccc1	612	4.2% (inactive)	19.4% (inactive)	79.3	-130% (inactive)	149	-0.597 (inactive)	-4.6e-05 (inactive)	0.00414 (inactive)	19.1% (inactive)	19.1% (inactive)
Cc1cc(NS(=O)(=O)c2ccccc2)n(-c2ccccc2)n1	395	10.8% (inactive)	-18.2% (inactive)	94.7	-59.1% (inactive)	106	-0.544 (inactive)	-4.8e-05 (inactive)	0.00508 (inactive)	-0.656% (inactive)	28% (inactive)
COc1ccc(-c2cc3nc(C)c(CCC(=O)NCc4ccco4)c(C)n3n2)c(OC)c1	393	4.9% (inactive)	-18.2% (inactive)	105	-25% (inactive)	83.7	-0.443 (inactive)	-0.00019 (inactive)	0.00532 (inactive)	12.2% (inactive)	11.7% (inactive)
COc1ccc2c(c1)c1c(n2C(C)=O)C(OC(C)=O)=NCC1	904	-1.4% (inactive)	-12.8% (inactive)	101	-98.4% (inactive)	128	-0.166 (active)	-2.6e-05 (inactive)	0.00438 (inactive)	13.2% (inactive)	-6.44% (inactive)
COc1ccccc1C(=O)Nc1c2c(nn1-c1cccc(C)c1C)CS(=O)(=O)C2	335	-6.6% (inactive)	-7% (inactive)	79.5	-51.3% (inactive)	106	-0.492 (inactive)	-4.5e-06 (inactive)	0.00519 (inactive)	14.2% (inactive)	19.1% (inactive)
Cn1c(=O)c2c(ncn2CC(O)CNc2ccc(Cl)cc2)n(C)c1=O (stereo not drawn)	629	-6.3% (inactive)	-15.7% (inactive)	100	-104% (inactive)	110	-0.447 (inactive)	3.3e-05 (inactive)	0.00475 (inactive)	3.66% (inactive)	2.85% (inactive)
CN(CCCC(=O)Nc1ccncc1)S(=O)(=O)c1ccc(Cl)cc1	573	-5.7% (inactive)	-13.4% (inactive)	106	-18.9% (inactive)	127	-0.584 (inactive)	2.2e-07 (inactive)	0.00791 (inactive)	-14.2% (inactive)	-29.3% (inactive)
CCN(CC(=O)NC(=O)NCc1ccco1)Cc1nc2ccccc2c(=O)[nH]1	407	-20.9% (inactive)	-36.6% (inactive)	97.9	63.7% (active)	68.4	-0.561 (inactive)	-5.5e-05 (inactive)	0.0066 (inactive)	15.7% (inactive)	15% (inactive)
COc1ccc(/C(O)=C2/C(=O)C(=O)N(CC3CCCO3)C2c2cccc(OC)c2)cc1 (stereo not drawn)	717	3.9% (inactive)	-15.3% (inactive)	118	36.2% (inactive)	97.6	-0.429 (inactive)	-3.2e-05 (inactive)	0.00604 (inactive)	14.7% (inactive)	21.1% (inactive)
N#CCCCN1C(=O)C(O)(CC(=O)c2ccc3c(c2)OCCO3)c2ccccc21 (stereo not drawn)	698	-8.8% (inactive)	-16.7% (inactive)	100	-15.5% (inactive)	112	-0.567 (inactive)	1.9e-06 (inactive)	0.0053 (inactive)	7.56% (inactive)	11.6% (inactive)
Cc1cc2c(c(=O)n1CCc1ccccc1)C(C(C)C)C(C#N)=C(N)O2 (stereo not drawn)	565	11.2% (inactive)	-1.8% (inactive)	106	-39% (inactive)	123	-0.577 (inactive)	-7.9e-05 (inactive)	0.00377 (inactive)	15.9% (inactive)	25.8% (inactive)
COc1ccc(-c2noc(CN3CCC(Cc4ccccc4)CC3)n2)cc1	322	-0.7% (inactive)	-24.1% (inactive)	104	-98.5% (inactive)	123	-0.553 (inactive)	6.3e-06 (inactive)	0.00696 (inactive)	-7.04% (inactive)	-6.07% (inactive)
CCSc1nc(-c2ccc(OC)cc2)ccc1C#N	380	1.5% (inactive)	-5.1% (inactive)	72.9	-44.4% (inactive)	101	-0.551 (inactive)	-1.9e-05 (inactive)	0.00795 (inactive)	9.36% (inactive)	7.27% (inactive)
N#Cc1nc(-c2cccs2)oc1NCc1ccc(Cl)cc1	341	-8.1% (inactive)	19.1% (inactive)	98.9	47.2% (inactive)	106	-0.526 (inactive)	-2e-05 (inactive)	0.00571 (inactive)	18.3% (inactive)	10.5% (inactive)
CCOC(=O)C(NC(=O)C1CCCN1C(=O)OCc1ccccc1)C(=O)OCC (stereo not drawn)	586	7.2% (inactive)	-1.6% (inactive)	105	-11% (inactive)	97.9	-0.567 (inactive)	-1.7e-05 (inactive)	0.00516 (inactive)	20.4% (inactive)	32% (inactive)
CCN1CCCC1CNCc1ccc(Cl)cc1Cl (stereo not drawn)	474	13.6% (inactive)	1.2% (inactive)	87.1	-106% (inactive)	152	-0.316 (inactive)	-1.4e-06 (inactive)	0.0068 (inactive)	-5.98% (inactive)	5.14% (inactive)
Cc1cc(NC(=O)CN2CCC(O)(c3cccc(F)c3)CC2)no1	584	-53.1% (inactive)	0.2% (inactive)	103	-107% (inactive)	117	-0.283 (inactive)	-1.6e-05 (inactive)	0.00664 (inactive)	-0.229% (inactive)	20.2% (inactive)
CCCCOC(=O)CSc1nc2c(cc1C#N)C(=O)CC(C)(C)C2	531	6.7% (inactive)	-21.3% (inactive)	98.4	37.8% (inactive)	96.9	-0.447 (inactive)	-0.000295 (inactive)	0.00537 (inactive)	-23.7% (inactive)	-55.1% (inactive)
O=c1[nH]c2cccnc2n1Cc1ccco1	325	-4.2% (inactive)	-15% (inactive)	114	-5.2% (inactive)	119	-0.323 (inactive)	-4.8e-05 (inactive)	0.0064 (inactive)	7.81% (inactive)	6.25% (inactive)
Cn1c(=O)c2c(nc(SCC(=O)NCc3ccc4c(c3)OCO4)n2Cc2ccccc2)n(C)c1=O	641	-14.8% (inactive)	10.5% (inactive)	104	-33% (inactive)	115	-0.473 (inactive)	-3.8e-05 (inactive)	0.0042 (inactive)	12.6% (inactive)	11.8% (inactive)
